Measured values from article PMC4796946 (Nature, 2015).
“Also recorded” adds a separate entry of the source.

What was measured:
GPR68 [1] = target: T1, GPR68 (Homo sapiens, UniProt Q15743); assay: Split-luciferase; assay type: cell-based; settings: for stimulation of cAMP production by benzodiazepines: 10 μM, pH 6.50 or 7.40
Procedure, shortened: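 HEK293-T cells were co-transfected with receptor and GloSensor 7A reporter and plated at least 6 h at 15,000 cells/well in 1% dialysed FBS DMEM. Cells were loaded with 4 mM luciferin in drug buffer, pH 8.4, for 90 min at 37 °C; luciferin was then removed. Proton concentration-responses ran without and with rising test compound levels premixed in pH-adjusted HBSS/HEPES/MES (TAPS at high pH; BSA for some). Plates stood 20 min at room temperature before luminescence reading. Data were fitted to an allosteric operational model, with proton pEC50 as pKA.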

[2] = target: GPR65 mutant receptors (D153A, R187L, F242A, Y272A) (Homo sapiens, UniProt Q8IYL9, D153A); assay: cAMP reporter assay at GPR65 mutant receptors; assay type: cell-based; settings: GPR65 D153A
Procedure, shortened: (§1)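 GloSensor cAMP assay in HEK293-T cells co-transfected with receptor (wild-type or mutant) and GloSensor 7A, plated at 15,000 cells/well for at least 6 h. Cells were loaded with luciferin (4 mM, pH 8.4, 90 min, 37 °C), which was then removed. Test compound was added in NaOH-adjusted pH solutions (HBSS, 10 mM HEPES, 10 mM MES), 20 min at room temperature. Luminescence is given as RLU fold of buffer basal. Curves were fitted with a 4-parameter logistic; n≥3.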

[3] = system: GPR65 mutant receptors (D153A, R187L, F242A, Y272A); assay: cAMP reporter assay at GPR65 mutant receptors; assay type: cell-based, human; settings: GPR65 R187L, F242A, Y272A
Procedure, shortened: as §1

GPR65 = GPR65 (Homo sapiens, UniProt Q8IYL9); assay: Split-luciferase cAMP reporter assay, GPR65; assay type: cell-based; settings: for activity at GPR65: effect on proton response, cAMP; for inhibition of GPR65: receptors activated by protons or by BTB09089
Procedure, shortened: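 GPR65 was co-transfected with the GloSensor reporter into HEK293-T cells, which were then luciferin-loaded (4 mM, pH 8.4, 90 min, 37 °C). Test compound was applied in pH-adjusted HBSS/HEPES/MES buffer for 20 min at room temperature. The receptor was activated either by protons at pH 7.40 or by 30 μM reference agonist at pH 8.40. Luminescence was normalised to buffer basal. Data come from at least three assays, each at least in triplicate (≥16 measurements total).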

phosphodiesterases = assay: Phosphodiesterase inhibition
GPR68 [4] = target: T1, GPR68; assay: PI hydrolysis assay in GPR68-transfected HEK293-T cells; assay type: cell-based; settings: 10 μM, under equilibrium
Procedure, shortened: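 Transfected HEK293-T cells (24 h) were plated in 10% FBS DMEM. After 5 h they were labelled overnight with 3H-inositol (1 μCi/well) in inositol-free DMEM with 5% dialysed FBS. Cells were washed with HBSS, 10 mM HEPES, 10 mM MES, 20 mM LiCl, pH 8.4. pH-adjusted solutions containing 20 mM LiCl and 10 μM test compound were applied for 20 min. Extraction used 50 mM ice-cold formic acid, 4 °C for 30 min; extracts were bead-captured (4 °C, 30 min) and counted as cpm; n=3.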

5-HT2B = 5-HT2B (Homo sapiens, UniProt P41595); assay: Radioligand binding profiling; settings: profiling against 58 GPCRs, ion channels, and transporters
Procedure, shortened: (§2)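 Membranes came from animal brain tissue, stable cell lines or transiently transfected HEK293-T cells. Competition binding used a fixed radioligand concentration, incubated in the dark at 22 °C, and was ended by vacuum filtration onto GF/B filters, followed by beta counting. Values are mean pKi (n=2–4).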

GPR4 = GPR4 (Homo sapiens, UniProt P46093); assay: Split-luciferase cAMP reporter assay, GPR4; assay type: cell-based; settings: effect on proton response
Procedure, shortened: as §1

[5] = system: wild-type and GPR68 KO mice; assay: Fear conditioning; assay type: in vivo
[6] = system: PKA and MAP kinase pathways; assay type: cell-based, human; settings: 50 μM, 10 min, GPR68-expressing HEK293 cells
GPR68 [7] = target: T1, GPR68; assay: Calcium mobilization assay; assay type: cell-based; settings: 10 μM, GPR68 wild-type
Procedure, shortened: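 HEK293-T cells were transfected, plated overnight in DMEM with 1% dialysed FBS at 15,000 cells/well, then loaded 60 min at 37 °C (5% CO2) with Fluo-4 Direct dye in drug buffer containing 2.5 mM probenecid, pH 8.0. Test compound was added first (10 μM final before the pH addition), followed by 10 min reading. pH solutions (HBSS, 7 mM each HEPES/HEPPS/MES, NaOH-adjusted) were then added. Fluorescence was read 1/s for 4 min and expressed as fold of basal; n=3.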

A2A receptor = A2A receptor (Homo sapiens, UniProt P29274); assay: Radioligand binding profiling; settings: profiling against 58 GPCRs, ion channels, and transporters
Procedure, shortened: as §2

control HEK293 T cells = assay: cAMP reporter assay at control HEK293 T cells; assay type: cell-based, human
Procedure, shortened: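 Control HEK293-T cells were run in the GloSensor cAMP format: luciferin loading at 4 mM, pH 8.4, 90 min, 37 °C, then removal. Test compound in pH-adjusted HBSS/HEPES/MES buffer was applied for 20 min at room temperature before luminescence reading. Results are normalised fold of basal from at least three assays, each at least in triplicate (≥16 measurements).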

[8] = cited from earlier work
GABAA receptor = assay: Radioligand binding profiling
Procedure, shortened: as §2

GPR68 [9] = target: T1, GPR68; assay: Yeast growth assay, GPR68 paired with chimeric Gq yeast; assay type: cell-based; settings: library screen at 10 μM
Procedure, shortened: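 Yeast with receptor were diluted in SD-His-Ura medium to OD600 0.02 final. Test compound was 10 μM final, in triplicate, with 3-amino-1,2,4-triazole (pH 5.4) at a level set by titration without ligand. Growth ran at 30 °C for 2–5 days. Cells were resuspended and read at OD600. % growth stimulation = […], given as mean ± SEM of three wells.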

[10] = cAMP production, proton as agonist

T1 sequence (Q15743 whole entry): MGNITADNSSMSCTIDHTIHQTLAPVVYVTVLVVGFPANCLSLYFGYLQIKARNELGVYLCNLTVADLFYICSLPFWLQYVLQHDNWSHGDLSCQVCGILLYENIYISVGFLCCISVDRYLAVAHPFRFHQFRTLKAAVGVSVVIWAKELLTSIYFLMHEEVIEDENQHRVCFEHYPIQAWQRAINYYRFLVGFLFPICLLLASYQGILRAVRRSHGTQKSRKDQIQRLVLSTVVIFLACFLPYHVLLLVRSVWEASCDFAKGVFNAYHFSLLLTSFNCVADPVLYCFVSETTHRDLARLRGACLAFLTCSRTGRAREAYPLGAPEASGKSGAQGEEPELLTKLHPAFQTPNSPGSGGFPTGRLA
Chain of GPR65 (Q8IYL9 whole entry): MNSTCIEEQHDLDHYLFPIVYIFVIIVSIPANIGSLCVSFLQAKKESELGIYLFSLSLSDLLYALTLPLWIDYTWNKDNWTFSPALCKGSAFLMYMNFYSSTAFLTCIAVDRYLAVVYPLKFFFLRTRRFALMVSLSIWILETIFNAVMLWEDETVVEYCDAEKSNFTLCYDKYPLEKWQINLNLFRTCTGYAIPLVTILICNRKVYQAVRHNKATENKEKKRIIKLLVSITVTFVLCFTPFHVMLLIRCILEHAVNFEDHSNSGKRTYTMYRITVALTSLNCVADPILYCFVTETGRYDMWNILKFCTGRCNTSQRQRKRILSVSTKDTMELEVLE
Chain of GPR65 mutant receptors (D153A, R187L, F242A, Y272A) (Homo sapiens, UniProt Q8IYL9, D153A) (Q8IYL9 whole entry D153A): as the sequence (Q8IYL9 whole entry) above, with D153A counted along it
Chain of GPR4 (P46093 whole entry): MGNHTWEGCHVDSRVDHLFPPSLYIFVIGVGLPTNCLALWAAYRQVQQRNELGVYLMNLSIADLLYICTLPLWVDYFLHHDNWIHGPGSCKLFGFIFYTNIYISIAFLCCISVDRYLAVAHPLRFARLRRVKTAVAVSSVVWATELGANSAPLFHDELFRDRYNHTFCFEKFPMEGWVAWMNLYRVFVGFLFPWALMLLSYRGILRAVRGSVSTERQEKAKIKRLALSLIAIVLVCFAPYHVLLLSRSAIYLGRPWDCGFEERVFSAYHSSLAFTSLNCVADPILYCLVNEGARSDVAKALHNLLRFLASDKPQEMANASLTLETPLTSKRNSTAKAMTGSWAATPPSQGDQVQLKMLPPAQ
Chain of 5-HT2B (P41595 whole entry): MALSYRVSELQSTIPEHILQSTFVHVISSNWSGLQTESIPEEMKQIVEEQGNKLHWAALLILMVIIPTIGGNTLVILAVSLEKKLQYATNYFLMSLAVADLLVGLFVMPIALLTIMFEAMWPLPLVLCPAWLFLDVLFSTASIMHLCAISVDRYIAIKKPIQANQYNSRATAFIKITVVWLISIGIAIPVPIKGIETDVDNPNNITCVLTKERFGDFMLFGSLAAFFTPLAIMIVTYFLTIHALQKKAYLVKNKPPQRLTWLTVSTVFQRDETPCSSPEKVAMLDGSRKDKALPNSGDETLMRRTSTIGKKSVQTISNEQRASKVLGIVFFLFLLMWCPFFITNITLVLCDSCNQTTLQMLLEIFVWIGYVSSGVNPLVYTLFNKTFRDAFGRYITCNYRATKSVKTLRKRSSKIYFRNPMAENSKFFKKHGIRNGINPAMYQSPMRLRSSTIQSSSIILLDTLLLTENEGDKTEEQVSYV
Chain of A2A receptor (P29274 whole entry): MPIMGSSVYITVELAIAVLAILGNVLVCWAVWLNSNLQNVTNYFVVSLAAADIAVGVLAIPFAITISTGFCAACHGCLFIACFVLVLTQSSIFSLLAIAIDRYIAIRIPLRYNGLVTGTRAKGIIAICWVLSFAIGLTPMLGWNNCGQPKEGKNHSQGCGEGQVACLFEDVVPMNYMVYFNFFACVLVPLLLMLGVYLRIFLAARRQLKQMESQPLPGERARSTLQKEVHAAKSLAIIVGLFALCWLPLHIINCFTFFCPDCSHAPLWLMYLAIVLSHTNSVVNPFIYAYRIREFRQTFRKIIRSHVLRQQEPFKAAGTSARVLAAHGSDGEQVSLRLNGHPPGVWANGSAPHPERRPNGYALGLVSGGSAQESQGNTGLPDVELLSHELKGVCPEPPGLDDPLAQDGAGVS

## Nc1nc(NCCCCc2ccccc2)nc(-c2ccccc2CO)n1 [C4]
GPR68 [1]; [10]
  allosteric effect (qualitative comparison): reduced allostery

## CN1N=C(SCc2ccc(Cl)cc2Cl)Sc2c1cnn(C)c2=O [BTB09089, reference compound]
[2]
  effect of D153A mutation on compound activity: no effect
[3]
  effect of R187L, F242A, Y272A mutations on compound activity: reduced the activity
GPR65
  agonist activity at GPR65 (qualitative): weak agonist activity
  mode of action at GPR65: allosteric agonist
  potentiation of proton efficacy/activity at GPR65: failed to potentiate

## Nc1nc(-c2ccc(Cl)c(Cl)c2)c(-c2ccncc2)s1 [CGH2466]
GPR68 [1]; [10]
  allosteric effect (qualitative comparison): much lower than that of ogerin
GPR68 [1]; with phosphodiesterase inhibitor Ro 20-1724
  GPR68 activity in the presence of Ro 20-1724: minimal activity
phosphodiesterases
  phosphodiesterase inhibition: potent phosphodieseterase inhibitor

## O=C1CN=C(c2ccccc2Cl)c2cc([N+](=O)[O-])ccc2N1 [clonazepam]
GPR68 [1]
  stimulation of cAMP production by benzodiazepines: stimulated cAMP production in a GPR68- and pH-dependent manner

## Nc1nc(NCc2ccccc2)nc(-c2ccccc2CO)n1 [ogerin]
GPR68 [1]; [10]
  allosteric effect (qualitative comparison): much higher allosteric effect than lorazepam
GPR68 [4]
  effect on proton activity in PI hydrolysis: slightly potentiated
GPR65
  activity at GPR65: minimal PAM activity
5-HT2B
  affinity at 5-HT2B: moderate affinity
GPR4
  activity at GPR4: minimal PAM activity
[5]; GPR68 KO mice, 10 mg/kg
  memory retrieval: no effect
[5]; WT mice, 10 mg/kg
  contextual-based fear memory: attenuated
  cue-based memory: without effects
[6]
  activation of PKA and MAP kinase pathways: activate
GPR68 [7]
  effect on proton-mediated calcium release: inhibited
A2A receptor
  affinity at A2A receptor: moderate affinity

## O=C(Nc1nc(-c2ccc3c(c2)OCCO3)cs1)c1csnn1 [ZINC41613384]
GPR65
  inhibition of GPR65: GPR65-specific inhibition

## O=C1CCc2cc(-c3csc(NC(=O)c4ccc(-c5ccccc5F)o4)n3)ccc2N1 [ZINC9468042]
GPR65
  inhibition of GPR65: GPR65-specific inhibition

## Cc1nc(-c2ncccn2)sc1C(=O)O[C@@H](c1ccccc1)c1ccncc1 [ZINC62678696]
GPR65
  inhibition of GPR65: GPR65-specific inhibition; also recorded: inhibited

## OC1CCC(Nc2nc(-c3ccccc3)nc3[nH]ccc23)CC1 (centres unmarked) [SLV320]
phosphodiesterases
  phosphodiesterase inhibition: potent phosphodieseterase inhibitor

## Nc1nc(NCCCc2ccccc2)nc(-c2ccccc2CO)n1 [C3]
GPR68 [1]; [10]
  allosteric effect (qualitative comparison): reduced allostery

## O=C1CN=C(c2ccccc2)c2cc(Cl)ccc2N1 [desmethyldiazepam]
GPR68 [1]
  stimulation of cAMP production by benzodiazepines: stimulated cAMP production in a GPR68- and pH-dependent manner

## Nc1nc(NCCc2ccccc2)nc(-c2ccccc2CO)n1 [C2]
GPR68 [1]; allosteric operational model, proton as agonist
  α-factor: 22
GPR68 [1]; cAMP production
  leftward shift of proton response relative to ogerin: 3 fold

## COc1ccc(-c2csc(NC(=O)CSc3nc[nH]n3)n2)cc1OC [ZINC13684400]
[2]
  effect of D153A mutation on compound activity: much reduced the activity
[3]
  effect of R187L, F242A, Y272A mutations on compound activity: reduced the activity
GPR65
  mode of action at GPR65: allosteric agonist
  potentiation of proton efficacy/activity at GPR65: did not potentiate
GPR65; pH 8.40
  agonist activity at GPR65: over 2 fold of basal
Control HEK293 T cells
  activity at control cells: without measurable activity

## Nc1nc(NCc2ccccc2)nc(-c2cccc(CO)c2)n1 [ZINC32547799]
[5]; wild-type mice
  learning and memory: no measurable effect
[5]; wild-type mice, 10 mg/kg
  contextual and cue memory: no effect
  learning: no effect
[5]; wild-type mice, 30 mg/kg
  contextual and cue memory: no effect
  learning: enhanced
GPR68 [7]
  effect on proton-mediated calcium release: little effect

## CCCCNc1c(C(=O)OCC)c(C)nc2c1cnn2CC [tracazolate]
phosphodiesterases
  phosphodiesterase inhibition: potent phosphodieseterase inhibitor

## O=C1CN=C(c2ccccc2F)c2cc(Cl)ccc2N1 [norfludiazepam]
GPR68 [1]
  stimulation of cAMP production by benzodiazepines: stimulated cAMP production in a GPR68- and pH-dependent manner

## O=C1Nc2ccc(Cl)cc2C(c2ccccc2Cl)=NC1O (centres unmarked) [lorazepam]
GPR68 [1]
  stimulation of cAMP production by benzodiazepines: stimulated cAMP production in a GPR68- and pH-dependent manner
GPR65
  activity at GPR65: no activity
[8]
  concentration in plasma during treatment: micromolar
GABAA receptor
  activity in panel of CNS targets: substantial activity
GPR68 [9]
  stimulation of yeast growth: more than two-fold
GPR4
  activity at GPR4: no activity
[6]
  activation of PKA and MAP kinase pathways: activate
